ChEMBL document CHEMBL4428050, “Design, Synthesis, and Biological Evaluation of Substituted Pyrimidines as Potential Phosphatidylinositol 3-Kinase (PI3K) Inhibitors” (J Med Chem, 2016)
Activity calls are given as the source filed them. The calls are words filed in the database; no cut-off is given here.

Legend:
A-431 = test: Antiproliferative activity against human A431 cells after 72 hrs by CCK8 assay; type: functional, cell-based
DU-145 = test: Antiproliferative activity against human DU145 cells after 72 hrs by CCK8 assay; type: functional, cell-based
HL-60 = test: Antiproliferative activity against human HL60 cells after 72 hrs by CCK8 assay; type: functional, cell-based; conditions: HL-60, 72 h
NCI-N87 = test: Antiproliferative activity against human NCI-N87 cells after 72 hrs by CCK8 assay; type: functional, cell-based
U-937 = test: Antiproliferative activity against human U937 cells after 72 hrs by CCK8 assay; type: functional, cell-based
A549 = test: Antiproliferative activity against human A549 cells after 72 hrs by CCK8 assay; type: functional, cell-based
PC-3 = test: Antiproliferative activity against human PC3 cells after 72 hrs by CCK8 assay; type: functional, cell-based; conditions: PC-3, 72 h
HeLa = test: Antiproliferative activity against human HeLa cells after 72 hrs by CCK8 assay; type: functional, cell-based
MDA-MB-231 [1] = test: Antiproliferative activity against human MDA-MB-231 cells by WST8 assay; type: functional, cell-based
K562 = test: Antiproliferative activity against human K562 cells after 72 hrs by CCK8 assay; type: functional, cell-based
PANC-1 = test: Antiproliferative activity against human PANC1 cells after 72 hrs by CCK8 assay; type: functional, cell-based
MOLT-4 = test: Antiproliferative activity against human MOLT4 cells after 72 hrs by CCK8 assay; type: functional, cell-based
[2] = Inhibition of PI3K p110alpha/p85 (unknown origin) using PIP2/ATP as substrate after 1 hr by kinase glo luminescent assay; parameters: species or system Homo sapiens
Outline: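 PI3K p110α activity read by Kinase-Glo Plus luminescence. IC50 is the mean of triplicate measurements.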

MCF7 = test: Antiproliferative activity against human MCF7 cells after 72 hrs by CCK8 assay; type: functional, cell-based
SK-BR-3 = test: Antiproliferative activity against human SK-BR-3 cells after 72 hrs by CCK8 assay; type: functional, cell-based; conditions: SK-BR-3, 72 h
Bel-7402 = test: Antiproliferative activity against human Bel7402 cells after 72 hrs by CCK8 assay; type: functional, cell-based; conditions: Bel-7402, 72 h
BGC-823 = test: Antiproliferative activity against human BGC823 cells after 72 hrs by CCK8 assay; type: functional, cell-based; conditions: Homo sapiens, BGC-823, 72 h
HT-1080 = test: Antiproliferative activity against human HT1080 cells after 72 hrs by CCK8 assay; type: functional, cell-based; conditions: HT-1080, 72 h
Homo sapiens [3] = organism: Homo sapiens; test: Inhibition of PI3K in human U937 cells assessed as suppression of AKT phosphorylation at S473 after 24 hrs by Western blot analysis; type: cell-based
[4] = Inhibition of PI3K p110beta/p85 (unknown origin) using PIP2/ATP as substrate after 1 hr by kinase glo luminescent assay; parameters: species or system Homo sapiens
[5] = Inhibition of PI3K p110delta/p85 (unknown origin) using PIP2/ATP as substrate after 1 hr by kinase glo luminescent assay; parameters: species or system Homo sapiens
Huh-7 = test: Antiproliferative activity against human HuH7 cells after 72 hrs by CCK8 assay; type: functional, cell-based; conditions: Huh-7, 72 h
SGC-7901 = test: Antiproliferative activity against human SGC7901 cells after 72 hrs by CCK8 assay; type: functional, cell-based; conditions: SGC-7901, 72 h
[6] = target: PI3-kinase subunit gamma/Phosphoinositide 3-kinase regulatory subunit 5 (Homo sapiens, UniProt P48736); test: Inhibition of PI3K p110gamma/p101 (unknown origin) using PIP2/ATP as substrate after 1 hr by kinase glo luminescent assay; type: protein-complex assay
Homo sapiens [7] = organism: Homo sapiens; test: Selectivity ratio of IC50 for PI3K p110beta/p85 (unknown origin) to IC50 for PI3K p110alpha/p85 (unknown origin)
[8] = Toxicity in nude mouse xenografted with human MDA-MB-231 cells assessed as decrease in body weight at 30 mg/kg, ig administered every 2 days for 19 days measured during compound dosing; type: organism-based; conditions: in vivo, po
Outline: (§1)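 Nude mice carried MDA-MB-231 xenograft tumours and received vehicle or 30 mg/kg intragastrically every two days for 19 days. Estimated tumour volume and body weight were followed over time. Tumours were dissected from 5 mice per group and weighed. Data are mean±SD, n=5, Student t test.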

MDA-MB-231 [9] = test: Antitumor activity against human MDA-MB-231 cells xenografted in nude mouse assessed as tumor size at 30 mg/kg, ig administered every 2 days for 19 days measured post last dose (reference value: 1065 +/- 142 mm'3); type: functional; outline: as §1
MDA-MB-231 [10] = test: Antitumor activity against human MDA-MB-231 cells xenografted in nude mouse assessed as tumor weight at 30 mg/kg, ig administered every 2 days for 19 days measured post last dose (reference value: 0.74 +/- 0.10 g); type: functional; outline: as §1

Sequence of PI3-kinase subunit gamma/Phosphoinositide 3-kinase regulatory subunit 5 (P48736 whole entry): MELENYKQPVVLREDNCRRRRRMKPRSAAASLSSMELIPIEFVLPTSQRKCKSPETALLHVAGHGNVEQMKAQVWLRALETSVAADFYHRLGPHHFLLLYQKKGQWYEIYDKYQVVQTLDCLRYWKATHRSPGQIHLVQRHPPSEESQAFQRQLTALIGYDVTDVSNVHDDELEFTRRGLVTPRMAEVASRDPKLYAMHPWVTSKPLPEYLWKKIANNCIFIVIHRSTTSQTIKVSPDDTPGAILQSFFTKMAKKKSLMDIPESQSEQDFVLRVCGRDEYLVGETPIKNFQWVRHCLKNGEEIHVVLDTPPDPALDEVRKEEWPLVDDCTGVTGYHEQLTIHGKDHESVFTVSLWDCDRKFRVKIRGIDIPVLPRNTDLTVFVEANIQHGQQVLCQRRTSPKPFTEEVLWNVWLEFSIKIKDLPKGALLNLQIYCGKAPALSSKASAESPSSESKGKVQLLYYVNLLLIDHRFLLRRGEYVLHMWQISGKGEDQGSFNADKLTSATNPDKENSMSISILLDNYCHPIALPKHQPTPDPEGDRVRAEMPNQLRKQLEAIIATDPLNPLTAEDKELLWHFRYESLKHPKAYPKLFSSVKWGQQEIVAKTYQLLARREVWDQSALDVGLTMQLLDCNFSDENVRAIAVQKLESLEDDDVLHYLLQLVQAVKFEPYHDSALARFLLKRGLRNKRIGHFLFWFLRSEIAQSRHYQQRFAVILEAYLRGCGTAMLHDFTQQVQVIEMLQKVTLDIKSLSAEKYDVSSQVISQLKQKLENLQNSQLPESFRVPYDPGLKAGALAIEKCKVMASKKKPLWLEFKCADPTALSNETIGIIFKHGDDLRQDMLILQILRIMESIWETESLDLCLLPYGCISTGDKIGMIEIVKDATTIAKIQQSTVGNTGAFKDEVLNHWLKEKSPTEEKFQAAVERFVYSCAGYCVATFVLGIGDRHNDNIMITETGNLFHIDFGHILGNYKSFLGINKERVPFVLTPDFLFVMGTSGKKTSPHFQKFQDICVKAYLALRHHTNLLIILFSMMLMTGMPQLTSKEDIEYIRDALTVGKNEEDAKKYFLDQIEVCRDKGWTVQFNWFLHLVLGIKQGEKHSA
Sequence of PI3-kinase subunit gamma/Phosphoinositide 3-kinase regulatory subunit 5 (Q8WYR1 whole entry, further chain): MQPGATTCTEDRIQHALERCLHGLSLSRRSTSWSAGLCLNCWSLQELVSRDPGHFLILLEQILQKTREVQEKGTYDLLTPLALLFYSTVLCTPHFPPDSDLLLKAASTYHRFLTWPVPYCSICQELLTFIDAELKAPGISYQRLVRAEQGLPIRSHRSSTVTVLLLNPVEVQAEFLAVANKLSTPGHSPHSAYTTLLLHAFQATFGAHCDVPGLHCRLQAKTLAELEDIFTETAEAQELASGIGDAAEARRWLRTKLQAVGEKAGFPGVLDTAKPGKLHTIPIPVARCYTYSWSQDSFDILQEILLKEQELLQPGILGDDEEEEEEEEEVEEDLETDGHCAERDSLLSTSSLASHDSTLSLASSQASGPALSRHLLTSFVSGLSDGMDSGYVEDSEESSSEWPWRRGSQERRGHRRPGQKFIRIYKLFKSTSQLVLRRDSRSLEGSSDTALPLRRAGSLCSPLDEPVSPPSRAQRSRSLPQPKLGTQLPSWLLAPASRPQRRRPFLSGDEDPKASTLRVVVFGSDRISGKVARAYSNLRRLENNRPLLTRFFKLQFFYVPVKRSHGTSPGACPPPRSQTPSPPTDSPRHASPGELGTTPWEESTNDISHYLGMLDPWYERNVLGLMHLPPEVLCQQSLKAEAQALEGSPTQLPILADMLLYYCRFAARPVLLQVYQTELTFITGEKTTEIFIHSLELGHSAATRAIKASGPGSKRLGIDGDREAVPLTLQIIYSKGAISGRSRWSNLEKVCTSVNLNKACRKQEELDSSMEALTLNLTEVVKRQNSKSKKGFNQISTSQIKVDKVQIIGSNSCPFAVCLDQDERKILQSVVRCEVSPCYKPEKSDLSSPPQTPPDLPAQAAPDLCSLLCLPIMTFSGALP

IC50 (A-431; Homo sapiens, A-431, 72 h)	IC50 (DU-145; Homo sapiens, DU-145, 72 h)	IC50 (HL-60)	IC50 (U-937; Homo sapiens, U-937, 72 h)	IC50 (A549; Homo sapiens, A549, 72 h)	IC50 (PC-3)	IC50 (HeLa; Homo sapiens, HeLa, 72 h)	IC50 (MDA-MB-231 [1])	IC50 (K562; Homo sapiens, K562, 72 h)	IC50 (PANC-1; Homo sapiens, PANC-1, 72 h)	IC50 (MOLT-4; Homo sapiens, MOLT-4, 72 h)	IC50 [2]	IC50 (MCF7; Homo sapiens, MCF7, 72 h)	IC50 (SK-BR-3)	IC50 (Bel-7402)	IC50 (BGC-823)	IC50 (HT-1080)	IC50 (Huh-7)	IC50 (SGC-7901)	SMILES	IC50 (NCI-N87; Homo sapiens, NCI-N87, 72 h)	also measured
11.5 µM	0.99 µM	4.34 µM	10.4 µM	4.57 µM	2.21 µM	> 100 µM	7.28 µM	14.9 µM	8.52 µM	4.07 µM	0.118 µM	16.5 µM	6.53 µM						Nc1cc(C(F)(F)F)c(-c2cc(N3CCOCC3)nc(Nc3cccc(N4CCOCC4)c3)n2)cn1	4.66 µM	
1.03 µM	0.91 µM		0.58 µM	1.51 µM		1.17 µM		1.1 µM	1.83 µM	0.8 µM	0.028 µM	1.5 µM		1.92 µM	1.43 µM	2.08 µM	1.51 µM	1.24 µM	Nc1cc(C(F)(F)F)c(-c2cc(N3CCOCC3)nc(N3CCOCC3)n2)cn1 [BUPARLISIB]	0.66 µM	inhibition (Homo sapiens [3]): Active; IC50 [4]: 0.259 µM; IC50 [5]: 0.062 µM
32.2 µM	1.08 µM	4.85 µM	5.53 µM	9.5 µM	6.24 µM	> 100 µM	11.9 µM	24.5 µM	7.64 µM	2.08 µM	0.038 µM	9.29 µM	3.67 µM						Nc1cc(C(F)(F)F)c(-c2nc(N3CCOCC3)nc(N3C[C@@H]4OCCO[C@H]4C3)n2)cn1	2.77 µM	
5.9 µM	6.71 µM	0.94 µM	2.39 µM	5.46 µM	7.49 µM	> 100 µM	5.36 µM	11.2 µM	2.36 µM	1.11 µM	0.031 µM	4.97 µM	1.63 µM						CS(=O)(=O)N1CCN(c2ccc(Nc3nc(-c4cnc(N)cc4C(F)(F)F)cc(N4CCOCC4)n3)cc2)CC1	1.29 µM	
0.18 µM	0.06 µM		0.04 µM	0.05 µM		0.09 µM		0.12 µM	0.1 µM	0.02 µM		0.07 µM	0.05 µM	0.1 µM	0.07 µM	0.08 µM	0.06 µM	0.03 µM	CC(/C=C/C(=O)NO)=C\[C@@H](C)C(=O)c1ccc(N(C)C)cc1 [TRICHOSTATIN]	0.06 µM	
																			Nc1cc(C(F)(F)F)c(-c2cc(N3CCOCC3)nc(N3C[C@@H]4OCCO[C@H]4C3)n2)cn1 (racemic) [listing 1 of 2 here]		inhibition (Homo sapiens [3]): Active
10.5 µM		2.49 µM	4.74 µM	9.13 µM	19.5 µM	> 100 µM	4.34 µM		3.47 µM	1.96 µM	0.018 µM	12.8 µM	4.79 µM						CS(=O)(=O)N1CCN(C(=O)c2ccc(Nc3nc(-c4cnc(N)cc4C(F)(F)F)cc(N4CCOCC4)n3)cc2)CC1	4.22 µM	inhibition (Homo sapiens [3]): Active; IC50 [6]: 0.08 µM; IC50 [4]: 2.01 µM; IC50 [5]: 0.013 µM; Ratio IC50 (Homo sapiens [7]): 112
3.68 µM			0.77 µM	3.39 µM		2.66 µM		4.26 µM	3.26 µM	1 µM	0.031 µM	2.42 µM		3.37 µM	3.09 µM	4.73 µM	4.26 µM	3.14 µM	Nc1cc(C(F)(F)F)c(-c2cc(N3CCOCC3)nc(N3C[C@@H]4OCCO[C@H]4C3)n2)cn1 (racemic) [listing 2 of 2 here]	1.36 µM	IC50 (DU-145; du-145): 1.93 µM; IC50 [6]: 0.158 µM; IC50 [4]: 0.175 µM; IC50 [5]: 0.061 µM; Activity [8]: Non-Toxic; Activity (MDA-MB-231 [9]): 402 mm3; Activity (MDA-MB-231 [10]): 0.32 g
1.79 µM	2.38 µM		0.72 µM	3.05 µM		1.76 µM		2.4 µM	2.78 µM	1.14 µM	0.06 µM	2.54 µM		2.79 µM	2.44 µM	2.72 µM	2.93 µM	2.3 µM	Nc1cc(C(F)(F)F)c(-c2cc(N3CCOCC3)nc(N3C[C@H]4C[C@@H]3CO4)n2)cn1	1.41 µM	
3.03 µM	7.11 µM		2.86 µM	5.56 µM		5.33 µM		3.19 µM	5.97 µM	3.24 µM	0.375 µM	7.29 µM		6.43 µM	4.33 µM	5.64 µM	6.29 µM	4.78 µM	Nc1cc(C(F)(F)F)c(-c2cc(N3C[C@H]4OCCO[C@@H]4C3)nc(N3CCOCC3)n2)cn1 (racemic)	6.21 µM	
2.55 µM	4.81 µM		1.76 µM	4.98 µM		4.31 µM		1.75 µM	3.67 µM	2.51 µM	0.117 µM	4.95 µM		5.82 µM	4.57 µM	4.84 µM	4.84 µM	3.75 µM	Nc1cc(C(F)(F)F)c(-c2cc(N3CCOCC3)nc(N3C[C@@H]4OCCO[C@@H]4C3)n2)cn1	1.97 µM	
		2.7 µM			5.63 µM		15.1 µM				0.068 µM		4.27 µM						Nc1cc(C(F)(F)F)c(-c2nc(N3CCOCC3)nc(N3C[C@H]4OCCO[C@@H]4C3)n2)cn1		IC50 (A-431; a-431): 14.1 µM; IC50 (DU-145; du-145): 7.36 µM; IC50 (NCI-N87; nci-n87): 3.9 µM; IC50 (U-937; u-937): 4.03 µM; IC50 (A549; a549): 8.01 µM; IC50 (HeLa; hela): > 100 µM; IC50 (K562; k562): 24.6 µM; IC50 (PANC-1; panc-1): 9.04 µM; IC50 (MOLT-4; molt-4): 2.28 µM; IC50 (MCF7; mcf7): 7.32 µM
